Assay results: ChEMBL document CHEMBL1125249, “Structure-affinity relationships of 12-sulfonyl derivatives of 5,8,8a,9,10,11,12,12a,13,13a-decahydro-6H-isoquino[2,1-g][1 ,6] naphthyridines at alpha-adrenoceptors” (J Med Chem, 1991)

Key:
[1] = molecular target: T1, Adrenergic receptor alpha-2 (Rattus norvegicus, UniProt P22086+P19328+P22909); assay: Binding affinity to alpha-2 adrenergic receptor determined by measurement of [3H]yohimbine displacement from rat cortical membrane
T1 sequence (P22086 whole entry): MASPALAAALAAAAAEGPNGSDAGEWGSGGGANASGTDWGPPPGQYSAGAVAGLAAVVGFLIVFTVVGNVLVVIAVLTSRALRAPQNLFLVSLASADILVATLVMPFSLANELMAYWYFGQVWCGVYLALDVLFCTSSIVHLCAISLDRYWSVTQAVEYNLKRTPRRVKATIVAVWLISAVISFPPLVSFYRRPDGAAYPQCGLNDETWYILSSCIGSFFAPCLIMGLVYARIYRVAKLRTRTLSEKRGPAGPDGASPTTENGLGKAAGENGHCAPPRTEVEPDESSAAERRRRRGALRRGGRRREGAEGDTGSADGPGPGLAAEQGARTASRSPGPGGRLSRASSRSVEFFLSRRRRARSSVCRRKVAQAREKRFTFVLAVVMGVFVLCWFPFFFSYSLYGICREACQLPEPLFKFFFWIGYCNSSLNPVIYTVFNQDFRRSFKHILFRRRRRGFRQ
T1 sequence (P19328 whole entry): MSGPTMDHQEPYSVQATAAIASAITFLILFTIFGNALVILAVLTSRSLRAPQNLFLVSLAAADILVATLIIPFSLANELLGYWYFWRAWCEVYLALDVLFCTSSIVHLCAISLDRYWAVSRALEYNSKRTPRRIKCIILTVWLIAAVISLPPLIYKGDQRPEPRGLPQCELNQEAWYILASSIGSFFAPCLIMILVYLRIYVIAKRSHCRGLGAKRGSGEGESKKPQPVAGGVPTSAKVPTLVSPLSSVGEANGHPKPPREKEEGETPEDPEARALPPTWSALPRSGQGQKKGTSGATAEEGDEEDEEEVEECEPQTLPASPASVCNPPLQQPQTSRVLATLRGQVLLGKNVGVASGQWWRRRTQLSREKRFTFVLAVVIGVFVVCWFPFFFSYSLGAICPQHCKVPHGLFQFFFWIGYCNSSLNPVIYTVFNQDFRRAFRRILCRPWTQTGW
T1 sequence (P22909 whole entry): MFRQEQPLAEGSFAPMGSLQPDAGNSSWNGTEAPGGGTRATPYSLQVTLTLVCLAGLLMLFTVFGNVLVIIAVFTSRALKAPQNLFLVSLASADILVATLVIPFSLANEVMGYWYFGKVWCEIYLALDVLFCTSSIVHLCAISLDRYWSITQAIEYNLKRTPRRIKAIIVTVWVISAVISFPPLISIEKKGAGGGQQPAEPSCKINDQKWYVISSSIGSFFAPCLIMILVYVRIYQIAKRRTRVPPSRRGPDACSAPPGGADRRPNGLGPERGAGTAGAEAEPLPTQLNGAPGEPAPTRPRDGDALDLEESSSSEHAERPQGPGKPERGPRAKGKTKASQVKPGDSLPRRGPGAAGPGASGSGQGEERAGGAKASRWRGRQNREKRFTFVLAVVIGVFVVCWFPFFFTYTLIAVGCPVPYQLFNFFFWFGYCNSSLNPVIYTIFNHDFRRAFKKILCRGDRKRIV

[2] = molecular target: T2, Adrenergic receptor alpha-1 (Rattus norvegicus, UniProt P15823+P23944+P43140); assay: Binding affinity to alpha-1 adrenergic receptor determined by measurement of [3H]prazosin displacement from rat cortical membrane
T2 sequence (P15823 whole entry): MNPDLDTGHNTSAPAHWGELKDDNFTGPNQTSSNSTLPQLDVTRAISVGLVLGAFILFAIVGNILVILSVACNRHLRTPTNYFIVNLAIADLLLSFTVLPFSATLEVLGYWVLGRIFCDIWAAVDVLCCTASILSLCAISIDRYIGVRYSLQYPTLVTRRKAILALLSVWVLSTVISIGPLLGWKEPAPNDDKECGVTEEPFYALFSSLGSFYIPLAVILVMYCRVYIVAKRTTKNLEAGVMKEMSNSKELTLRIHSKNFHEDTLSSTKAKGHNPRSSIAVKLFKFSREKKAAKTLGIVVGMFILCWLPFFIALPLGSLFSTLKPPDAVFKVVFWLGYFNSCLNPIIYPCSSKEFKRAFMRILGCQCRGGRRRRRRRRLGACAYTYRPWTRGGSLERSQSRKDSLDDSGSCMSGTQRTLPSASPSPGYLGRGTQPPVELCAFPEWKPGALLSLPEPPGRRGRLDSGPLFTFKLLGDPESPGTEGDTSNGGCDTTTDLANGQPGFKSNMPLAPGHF
T2 sequence (P23944 whole entry): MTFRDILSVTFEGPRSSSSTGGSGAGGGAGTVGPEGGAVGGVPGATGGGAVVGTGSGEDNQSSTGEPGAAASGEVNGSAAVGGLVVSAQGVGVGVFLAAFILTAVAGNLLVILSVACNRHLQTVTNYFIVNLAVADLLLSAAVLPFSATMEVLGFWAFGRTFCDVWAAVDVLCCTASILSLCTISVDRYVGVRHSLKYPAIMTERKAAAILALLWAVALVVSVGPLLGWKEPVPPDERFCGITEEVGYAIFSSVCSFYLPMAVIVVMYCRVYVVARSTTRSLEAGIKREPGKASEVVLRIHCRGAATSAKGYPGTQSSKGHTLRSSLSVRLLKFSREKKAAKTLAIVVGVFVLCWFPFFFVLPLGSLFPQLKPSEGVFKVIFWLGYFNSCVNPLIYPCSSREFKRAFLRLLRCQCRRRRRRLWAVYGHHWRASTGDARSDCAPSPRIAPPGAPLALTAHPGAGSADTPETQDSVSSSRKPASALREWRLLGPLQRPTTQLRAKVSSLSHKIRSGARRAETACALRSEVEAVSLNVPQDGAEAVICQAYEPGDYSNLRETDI
T2 sequence (P43140 whole entry): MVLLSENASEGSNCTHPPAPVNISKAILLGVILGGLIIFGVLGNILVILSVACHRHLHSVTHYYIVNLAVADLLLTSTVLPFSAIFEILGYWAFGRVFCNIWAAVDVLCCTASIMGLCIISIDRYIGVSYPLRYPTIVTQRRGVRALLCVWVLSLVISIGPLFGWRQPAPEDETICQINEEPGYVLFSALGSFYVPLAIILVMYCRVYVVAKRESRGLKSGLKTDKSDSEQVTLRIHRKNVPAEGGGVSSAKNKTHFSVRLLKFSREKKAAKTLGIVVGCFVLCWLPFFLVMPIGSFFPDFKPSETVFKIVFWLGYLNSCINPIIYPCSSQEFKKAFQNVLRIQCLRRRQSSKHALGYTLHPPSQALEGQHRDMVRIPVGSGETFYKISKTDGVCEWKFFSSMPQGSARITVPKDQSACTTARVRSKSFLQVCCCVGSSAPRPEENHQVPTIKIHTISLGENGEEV
In short: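 Male Sprague-Dawley rat (150-200 g) cerebral cortex membranes, washed in 50 mM Tris-HCl/0.5 mM EDTA pH 7.4. 250 µg membrane protein incubated with 0.5 nM [3H]prazosin for 30 min at 25 °C in a 0.5 mL volume. Nonspecific binding defined by 10 µM phentolamine. IC50 estimated graphically; Ki calculated by Cheng-Prusoff.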

Cavia porcellus = organism: Cavia porcellus; assay: In vitro reversal of inhibitory effect of UK - 14304 on the contractile response of guinea pig ileum to field stimulation.; type: functional, organism-based; details: read-out: pA2 (converted)
In short: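 Ileum from female Dunkin-Hartley guinea pigs (250-300 g) held in Tyrode solution at 37 °C, gassed with O2, under 1 g tension. Field stimulation at 0.1 Hz (1-ms pulses, supramaximal voltage), with isometric contractions recorded. Cumulative UK-14304 curves were run, the second taken as control. Antagonist was then applied for 40 min before repeat agonist curves.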

[3] = molecular target: T3, Adrenergic receptor alpha-2 (Rattus norvegicus) (UniProt P22086+P19328+P22909)
[4] = molecular target: T3, Adrenergic receptor alpha-2 (Rattus norvegicus); remark: listed apart in the source

Log Ki [1] | Log Ki [2] | ID50 [3] | ID50 [4] | Compound | Kb (Cavia porcellus)
-9.18 | -4.99 | 0.013 mg/kg | 0.21 mg/kg | COc1ccc2c(c1)CCN1C[C@H]3CCCN(S(C)(=O)=O)[C@H]3C[C@@H]21 [DELEQUAMINE] | 0.2 nM
-8.82 | -4.97 | 0.019 mg/kg | 1.1 mg/kg | CCS(=O)(=O)N1CCC[C@@H]2CN3CCc4ccccc4[C@@H]3C[C@@H]21 | 5.01 nM
